Laboratory results from ChEMBL document CHEMBL4184298, “Development of Potent Inhibitors of Receptor Tyrosine Kinases by Ligand-Based Drug Design and Target-Biased Phenotypic Screening” (J Med Chem, 2018).

How the values were obtained:
[1] = molecular target: RAC-alpha serine/threonine-protein kinase (Homo sapiens, UniProt P31749); assay: Inhibition of AKT (unknown origin) using poly [Glu, Try] 4:1 as substrate in presence of [gamma-33P]ATP
Summary of the method: (§1)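 Radiometric assay on recombinant kinase: ³³P incorporation into the kinase substrate was measured and activity was expressed relative to a DMSO control.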

[2] = molecular target: Mast/stem cell growth factor receptor Kit (Homo sapiens, UniProt P10721); assay: Inhibition of wild-type human partial length KIT (I571 to D952 residues) expressed in bacterial expression system using poly [Glu, Try] 4:1 as substrate in presence of [gamma-33P]ATP; summary of the method: as §1
[3] = molecular target: Hepatocyte growth factor receptor (Homo sapiens, UniProt P08581); assay: Inhibition of wild-type human partial length MET (D1010 to S1367 residues) expressed in bacterial expression system using poly [Glu, Try] 4:1 as substrate in presence of [gamma-33P]ATP; summary of the method: as §1
[4] = molecular target: T1, Receptor-type tyrosine-protein kinase FLT3 (Homo sapiens, UniProt P36888); assay: Inhibition of wild-type human partial length FLT3 (V592 to Y969 residues) expressed in bacterial expression system using poly [Glu, Try] 4:1 as substrate in presence of [gamma-33P]ATP
T1 sequence (P36888 whole entry): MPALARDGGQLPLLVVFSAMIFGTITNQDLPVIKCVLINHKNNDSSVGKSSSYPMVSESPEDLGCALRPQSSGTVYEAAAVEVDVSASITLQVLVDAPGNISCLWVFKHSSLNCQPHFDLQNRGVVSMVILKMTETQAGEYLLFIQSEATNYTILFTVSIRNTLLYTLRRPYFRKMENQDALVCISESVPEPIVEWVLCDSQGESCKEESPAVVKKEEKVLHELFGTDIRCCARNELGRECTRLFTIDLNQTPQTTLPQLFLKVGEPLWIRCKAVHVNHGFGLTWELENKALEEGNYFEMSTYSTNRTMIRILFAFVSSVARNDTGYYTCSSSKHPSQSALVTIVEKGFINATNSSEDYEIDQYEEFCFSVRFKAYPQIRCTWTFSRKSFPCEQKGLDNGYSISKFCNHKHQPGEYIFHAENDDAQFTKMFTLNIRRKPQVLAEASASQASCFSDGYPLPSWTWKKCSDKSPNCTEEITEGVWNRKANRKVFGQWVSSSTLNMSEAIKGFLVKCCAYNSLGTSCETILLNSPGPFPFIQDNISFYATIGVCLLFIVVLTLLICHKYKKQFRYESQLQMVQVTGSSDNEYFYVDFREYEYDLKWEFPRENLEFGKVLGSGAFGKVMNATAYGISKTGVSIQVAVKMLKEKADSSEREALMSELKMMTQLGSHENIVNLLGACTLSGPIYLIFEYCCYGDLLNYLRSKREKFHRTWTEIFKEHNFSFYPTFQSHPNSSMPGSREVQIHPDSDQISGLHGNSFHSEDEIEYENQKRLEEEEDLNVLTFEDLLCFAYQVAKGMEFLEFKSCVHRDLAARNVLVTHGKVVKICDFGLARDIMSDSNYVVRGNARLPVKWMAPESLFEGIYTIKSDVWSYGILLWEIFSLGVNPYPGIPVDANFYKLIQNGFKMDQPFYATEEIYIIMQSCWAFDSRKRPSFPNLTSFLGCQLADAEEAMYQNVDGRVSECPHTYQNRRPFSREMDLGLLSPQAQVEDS

[5] = molecular target: Serine/threonine-protein kinase mTOR (Homo sapiens, UniProt P42345); assay: Inhibition of wild-type human partial length MTOR (L1382 to W2549 residues) expressed in mammalian expression system using poly [Glu, Try] 4:1 as substrate in presence of [gamma-33P]ATP; summary of the method: as §1
[6] = molecular target: Proto-oncogene tyrosine-protein kinase receptor Ret (Homo sapiens, UniProt P07949); assay: Inhibition of wild-type human partial length RET (E713 to D1014 residues) expressed in bacterial expression system using poly [Glu, Try] 4:1 as substrate in presence of [gamma-33P]ATP; summary of the method: as §1
[7] = molecular target: T2, Tyrosine-protein kinase receptor TYRO3 (Homo sapiens, UniProt Q06418); assay: Inhibition of wild-type human partial length TYRO3 (S497 to T814 residues) expressed in bacterial expression system using poly [Glu, Try] 4:1 as substrate in presence of [gamma-33P]ATP; summary of the method: as §1
T2 sequence (Q06418 whole entry): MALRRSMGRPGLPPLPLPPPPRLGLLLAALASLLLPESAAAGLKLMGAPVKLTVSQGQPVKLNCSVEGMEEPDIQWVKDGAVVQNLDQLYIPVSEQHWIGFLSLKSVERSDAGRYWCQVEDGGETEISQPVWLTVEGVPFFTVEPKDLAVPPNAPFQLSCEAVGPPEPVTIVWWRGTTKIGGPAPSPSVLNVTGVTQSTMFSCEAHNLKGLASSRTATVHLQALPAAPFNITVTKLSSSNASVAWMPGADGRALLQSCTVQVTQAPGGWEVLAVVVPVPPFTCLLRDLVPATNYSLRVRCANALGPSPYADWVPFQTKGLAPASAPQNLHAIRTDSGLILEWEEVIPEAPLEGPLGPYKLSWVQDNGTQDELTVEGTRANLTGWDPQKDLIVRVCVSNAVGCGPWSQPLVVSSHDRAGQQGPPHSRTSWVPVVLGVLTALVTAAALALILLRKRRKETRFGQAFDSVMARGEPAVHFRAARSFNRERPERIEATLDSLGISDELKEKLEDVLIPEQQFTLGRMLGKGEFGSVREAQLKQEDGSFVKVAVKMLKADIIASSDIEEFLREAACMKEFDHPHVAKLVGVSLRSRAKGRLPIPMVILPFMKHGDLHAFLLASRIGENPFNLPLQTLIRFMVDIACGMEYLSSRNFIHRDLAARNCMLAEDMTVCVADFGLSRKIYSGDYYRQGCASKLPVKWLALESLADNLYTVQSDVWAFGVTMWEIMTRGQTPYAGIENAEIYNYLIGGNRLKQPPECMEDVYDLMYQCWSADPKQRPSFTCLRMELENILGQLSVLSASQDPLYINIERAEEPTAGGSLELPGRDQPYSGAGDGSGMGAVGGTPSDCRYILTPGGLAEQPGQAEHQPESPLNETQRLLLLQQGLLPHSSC

Sequence of Proto-oncogene tyrosine-protein kinase receptor Ret (P07949 whole entry, the tested form may be a part): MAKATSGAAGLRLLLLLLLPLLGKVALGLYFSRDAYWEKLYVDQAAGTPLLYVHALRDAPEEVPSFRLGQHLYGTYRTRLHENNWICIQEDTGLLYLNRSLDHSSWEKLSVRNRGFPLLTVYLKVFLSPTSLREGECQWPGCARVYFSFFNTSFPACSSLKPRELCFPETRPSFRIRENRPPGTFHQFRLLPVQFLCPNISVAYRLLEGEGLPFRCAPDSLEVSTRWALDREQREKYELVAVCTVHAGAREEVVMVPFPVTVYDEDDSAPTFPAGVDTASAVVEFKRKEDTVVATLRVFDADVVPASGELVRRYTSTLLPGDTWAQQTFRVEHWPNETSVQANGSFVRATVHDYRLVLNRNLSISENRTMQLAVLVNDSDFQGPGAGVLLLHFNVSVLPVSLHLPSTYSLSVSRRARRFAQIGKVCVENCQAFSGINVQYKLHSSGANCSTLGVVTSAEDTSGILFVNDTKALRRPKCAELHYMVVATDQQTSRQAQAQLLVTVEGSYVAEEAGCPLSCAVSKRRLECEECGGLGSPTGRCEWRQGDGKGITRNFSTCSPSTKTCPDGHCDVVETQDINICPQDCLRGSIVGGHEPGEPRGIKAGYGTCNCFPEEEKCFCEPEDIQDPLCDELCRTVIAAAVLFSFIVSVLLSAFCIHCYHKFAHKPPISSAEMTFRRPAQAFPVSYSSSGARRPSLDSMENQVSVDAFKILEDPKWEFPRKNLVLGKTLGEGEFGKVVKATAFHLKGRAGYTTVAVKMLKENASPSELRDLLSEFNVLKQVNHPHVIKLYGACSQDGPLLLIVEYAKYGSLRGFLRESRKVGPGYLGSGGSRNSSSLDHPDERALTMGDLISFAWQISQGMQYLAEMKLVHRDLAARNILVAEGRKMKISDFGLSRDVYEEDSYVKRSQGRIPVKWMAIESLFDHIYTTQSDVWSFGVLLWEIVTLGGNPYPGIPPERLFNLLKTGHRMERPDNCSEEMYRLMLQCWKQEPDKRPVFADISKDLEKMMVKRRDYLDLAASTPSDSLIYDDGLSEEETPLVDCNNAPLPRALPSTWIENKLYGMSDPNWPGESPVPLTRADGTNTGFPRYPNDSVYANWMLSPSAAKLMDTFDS
Sequence of Mast/stem cell growth factor receptor Kit (P10721 whole entry, the tested form may be a part): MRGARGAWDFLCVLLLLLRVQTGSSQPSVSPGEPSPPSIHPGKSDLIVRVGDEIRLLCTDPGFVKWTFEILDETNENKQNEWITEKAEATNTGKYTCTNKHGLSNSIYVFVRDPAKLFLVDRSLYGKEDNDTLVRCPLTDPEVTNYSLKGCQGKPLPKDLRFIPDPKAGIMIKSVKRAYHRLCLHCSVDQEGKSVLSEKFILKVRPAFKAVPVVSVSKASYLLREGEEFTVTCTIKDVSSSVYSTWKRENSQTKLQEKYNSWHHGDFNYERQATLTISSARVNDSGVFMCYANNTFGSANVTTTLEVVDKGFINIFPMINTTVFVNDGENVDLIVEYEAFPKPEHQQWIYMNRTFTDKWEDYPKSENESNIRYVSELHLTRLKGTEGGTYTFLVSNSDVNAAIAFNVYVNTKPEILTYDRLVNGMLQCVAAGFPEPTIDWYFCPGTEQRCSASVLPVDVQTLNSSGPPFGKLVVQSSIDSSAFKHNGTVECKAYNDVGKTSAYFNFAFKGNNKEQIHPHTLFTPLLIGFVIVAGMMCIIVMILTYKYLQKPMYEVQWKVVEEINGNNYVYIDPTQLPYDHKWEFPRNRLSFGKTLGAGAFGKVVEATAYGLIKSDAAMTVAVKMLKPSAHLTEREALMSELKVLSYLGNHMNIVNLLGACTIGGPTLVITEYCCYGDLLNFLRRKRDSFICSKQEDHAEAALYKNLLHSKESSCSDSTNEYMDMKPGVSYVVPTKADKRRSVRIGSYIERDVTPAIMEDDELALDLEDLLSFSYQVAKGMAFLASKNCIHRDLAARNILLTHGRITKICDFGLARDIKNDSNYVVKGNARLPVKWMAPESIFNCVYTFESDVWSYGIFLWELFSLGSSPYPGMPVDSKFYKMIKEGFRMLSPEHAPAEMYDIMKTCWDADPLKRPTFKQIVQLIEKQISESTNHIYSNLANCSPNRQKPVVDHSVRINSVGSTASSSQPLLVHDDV
Sequence of Hepatocyte growth factor receptor (P08581 whole entry, the tested form may be a part): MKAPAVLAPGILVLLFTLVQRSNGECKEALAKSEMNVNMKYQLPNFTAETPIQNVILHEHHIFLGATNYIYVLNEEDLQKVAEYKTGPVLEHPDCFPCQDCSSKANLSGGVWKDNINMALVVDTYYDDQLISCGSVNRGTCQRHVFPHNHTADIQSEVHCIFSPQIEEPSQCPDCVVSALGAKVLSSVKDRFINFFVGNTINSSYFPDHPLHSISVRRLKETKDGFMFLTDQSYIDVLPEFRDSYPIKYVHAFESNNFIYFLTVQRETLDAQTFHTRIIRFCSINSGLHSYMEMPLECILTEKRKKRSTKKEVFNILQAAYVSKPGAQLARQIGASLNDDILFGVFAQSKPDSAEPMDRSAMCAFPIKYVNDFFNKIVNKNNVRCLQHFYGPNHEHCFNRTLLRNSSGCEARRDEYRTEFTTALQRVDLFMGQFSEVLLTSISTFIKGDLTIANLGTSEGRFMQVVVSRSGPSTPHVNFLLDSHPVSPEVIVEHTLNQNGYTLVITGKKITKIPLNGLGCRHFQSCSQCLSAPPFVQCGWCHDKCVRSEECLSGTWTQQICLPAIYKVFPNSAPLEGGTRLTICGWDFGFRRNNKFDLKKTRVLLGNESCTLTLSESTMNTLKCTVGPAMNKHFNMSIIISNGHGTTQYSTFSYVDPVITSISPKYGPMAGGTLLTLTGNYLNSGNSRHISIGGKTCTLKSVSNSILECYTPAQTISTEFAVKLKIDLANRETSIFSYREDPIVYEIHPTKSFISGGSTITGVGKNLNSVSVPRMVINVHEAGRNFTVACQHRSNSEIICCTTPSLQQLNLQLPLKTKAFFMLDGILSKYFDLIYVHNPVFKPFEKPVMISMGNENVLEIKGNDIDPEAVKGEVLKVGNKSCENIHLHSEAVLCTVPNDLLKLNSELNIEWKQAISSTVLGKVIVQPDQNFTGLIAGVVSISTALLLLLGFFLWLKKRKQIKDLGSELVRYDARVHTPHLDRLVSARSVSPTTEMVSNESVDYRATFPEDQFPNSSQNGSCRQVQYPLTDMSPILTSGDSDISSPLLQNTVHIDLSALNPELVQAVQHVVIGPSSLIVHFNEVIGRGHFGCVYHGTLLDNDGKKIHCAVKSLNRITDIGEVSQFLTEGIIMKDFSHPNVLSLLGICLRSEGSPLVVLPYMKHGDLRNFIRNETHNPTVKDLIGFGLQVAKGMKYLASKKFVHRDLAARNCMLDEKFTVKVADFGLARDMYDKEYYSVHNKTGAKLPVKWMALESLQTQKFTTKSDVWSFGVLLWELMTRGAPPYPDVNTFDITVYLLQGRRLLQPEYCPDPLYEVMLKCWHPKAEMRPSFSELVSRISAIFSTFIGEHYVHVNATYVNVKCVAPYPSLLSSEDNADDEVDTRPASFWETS
Sequence of RAC-alpha serine/threonine-protein kinase (P31749 whole entry): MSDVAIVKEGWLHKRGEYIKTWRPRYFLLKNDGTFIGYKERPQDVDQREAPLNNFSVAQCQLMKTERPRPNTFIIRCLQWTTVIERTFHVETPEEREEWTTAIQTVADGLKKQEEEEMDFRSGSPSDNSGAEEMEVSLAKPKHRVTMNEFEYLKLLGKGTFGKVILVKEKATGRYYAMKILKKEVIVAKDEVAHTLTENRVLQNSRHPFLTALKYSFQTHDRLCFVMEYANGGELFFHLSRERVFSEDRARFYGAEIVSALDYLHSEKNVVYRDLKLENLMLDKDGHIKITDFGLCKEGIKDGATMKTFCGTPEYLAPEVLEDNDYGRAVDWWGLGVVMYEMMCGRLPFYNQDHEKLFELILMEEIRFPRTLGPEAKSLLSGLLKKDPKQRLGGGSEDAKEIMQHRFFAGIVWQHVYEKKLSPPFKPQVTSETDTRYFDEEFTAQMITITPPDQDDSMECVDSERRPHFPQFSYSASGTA

Compound	IC50 [1]	IC50 [2]	IC50 [3]	IC50 [4]	IC50 [5]	IC50 [6]	IC50 [7]
CNc1ncc2c(-c3ccc(N4CCN(C)CC4)nc3)nn(CC3CCCC3)c2n1	> 10 µM	0.36 µM	3.5 µM	0.008 µM	> 10 µM	0.06 µM	3.67 µM
CNc1ncc2c(-c3ccc(N4CCNCC4)nc3)nn(Cc3cn(-c4ccsc4C(=O)OC)nn3)c2n1	> 10 µM	> 10 µM	> 10 µM	0.86 µM	> 10 µM	0.43 µM	> 10 µM
CNc1ncc2c(-c3ccc(N4CCNCC4)cc3)nn(Cc3cn(Cc4ccccc4)nn3)c2n1	> 10 µM	> 10 µM	> 10 µM	> 10 µM	> 10 µM	> 10 µM	> 10 µM
CNc1ncc2c(-c3ccc(N4CCNCC4)nc3)nn(CC3OCCO3)c2n1	> 10 µM	7.5 µM	> 10 µM	0.1 µM	> 10 µM	0.16 µM	> 10 µM
CNc1ncc2c(-c3ccc(OC)cc3)nn(CC3OCCO3)c2n1	> 10 µM	> 10 µM	> 10 µM	0.25 µM	> 10 µM	1.2 µM	> 10 µM
Nc1nc(Nc2ccc3c(c2)CC[C@@H](N2CCCC2)CC3)nn1-c1cc2c(nn1)-c1ccccc1CCC2 [BEMCENTINIB]	> 10 µM	1 µM	3.4 µM	0.0009 µM	> 10 µM	0.003 µM	0.017 µM
CNc1ncc2c(-c3ccc(N4CCNCC4)nc3)nn(CC3CCCC3)c2n1	> 10 µM	1.1 µM	2.1 µM	0.02 µM	> 10 µM	0.05 µM	> 10 µM
CNc1ncc2c(-c3ccc(N4CCN(C(=O)C(C)(C)C)CC4)nc3)nn(Cc3cn(Cc4ccccc4)nn3)c2n1	> 10 µM	> 10 µM	> 10 µM	1.2 µM	> 10 µM	4 µM	> 10 µM

The remaining lines, values ahead:

IC50 [1]	IC50 [2]	IC50 [3]	IC50 [4]	IC50 [5]	IC50 [6]	IC50 [7]	Compound
> 10 µM	> 10 µM	> 10 µM	0.3 µM	> 10 µM	> 10 µM	> 10 µM	CNc1ncc2c(-c3ccc(N4CCN(C(=O)C(C)(C)C)CC4)nc3)nn(CC3CCCC3)c2n1
> 10 µM	> 10 µM	> 10 µM	0.7 µM	> 10 µM	0.9 µM	> 10 µM	CNc1ncc2c(-c3ccc(N4CCN(C)CC4)nc3)nn(Cc3cn(Cc4ccccc4)nn3)c2n1
> 10 µM	1.8 µM	> 10 µM	0.1 µM	> 10 µM	0.44 µM	> 10 µM	CCN1CCN(c2ccc(-c3nn(CC4CCCC4)c4nc(NC)ncc34)cn2)CC1
1.9 µM	> 10 µM	6.3 µM	> 10 µM	> 10 µM	6.2 µM	1.9 µM	CCN1CCN(c2ccc(-c3nn(Cc4cn(Cc5ccccc5)nn4)c4nc(NC)ncc34)cn2)CC1
